Measurements published in ChEMBL document CHEMBL1141179 (J Med Chem, 2005).

Tests used:
[1] = biological target: Somatostatin receptor type 5 (Homo sapiens, UniProt P35346); assay: Inhibition of 125I-[Leu8,D-Trp22,Tyr25]SRIF-28 binding to human somatostatin receptor type 5
How it was run: (§1)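 Human sst1 or sst5 receptor stably expressed in CHO-K1 cells. 20 µm cryostat sections of cell membrane pellets were used for receptor autoradiography. IC50 (nM) came from competitive radioligand displacement. Values are mean ± SEM when N ≥ 3; otherwise mean with single values.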

[2] = biological target: Somatostatin receptor type 1 (Homo sapiens, UniProt P30872); assay: Inhibition of 125I-[Leu8,D-Trp22,Tyr25]SRIF-28 binding to human somatostatin receptor type 1; how it was run: as §1
Chain of Somatostatin receptor type 1 (P30872 whole entry): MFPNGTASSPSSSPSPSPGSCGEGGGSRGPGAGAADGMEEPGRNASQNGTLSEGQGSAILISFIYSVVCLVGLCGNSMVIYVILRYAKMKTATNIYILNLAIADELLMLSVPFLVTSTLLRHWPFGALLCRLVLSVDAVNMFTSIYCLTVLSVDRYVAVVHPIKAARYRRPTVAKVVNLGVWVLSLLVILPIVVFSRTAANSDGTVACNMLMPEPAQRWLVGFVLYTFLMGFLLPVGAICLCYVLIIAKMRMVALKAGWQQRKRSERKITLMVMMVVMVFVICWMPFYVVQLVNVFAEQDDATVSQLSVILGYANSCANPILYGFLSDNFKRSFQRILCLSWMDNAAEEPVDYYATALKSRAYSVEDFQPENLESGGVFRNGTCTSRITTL

[3] = biological target: Somatostatin receptor type 2 (Homo sapiens, UniProt P30874); assay: Inhibition of 125I-[Leu8,D-Trp22,Tyr25]SRIF-28 binding to human somatostatin receptor type 2
Chain of Somatostatin receptor type 2 (P30874 whole entry): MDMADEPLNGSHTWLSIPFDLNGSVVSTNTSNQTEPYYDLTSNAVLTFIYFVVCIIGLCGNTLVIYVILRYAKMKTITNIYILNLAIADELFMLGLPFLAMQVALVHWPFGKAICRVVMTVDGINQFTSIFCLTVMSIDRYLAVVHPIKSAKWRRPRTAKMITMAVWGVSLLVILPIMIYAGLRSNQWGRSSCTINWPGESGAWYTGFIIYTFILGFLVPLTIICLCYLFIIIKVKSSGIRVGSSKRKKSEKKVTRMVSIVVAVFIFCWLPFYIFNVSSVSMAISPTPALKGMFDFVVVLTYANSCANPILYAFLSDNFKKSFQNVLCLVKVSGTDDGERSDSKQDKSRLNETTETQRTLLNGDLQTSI
How it was run: (§2)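 Human sst2 or sst3 receptor stably expressed in CCL39 cells. 20 µm cryostat sections of cell membrane pellets were used for autoradiographic binding. IC50 (nM) came from competitive displacement. Values are mean ± SEM when N ≥ 3; otherwise mean with single values.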

[4] = biological target: Somatostatin receptor type 3 (Homo sapiens, UniProt P32745); assay: Inhibition of 125I-[Leu8,D-Trp22,Tyr25]SRIF-28 binding to human somatostatin receptor type 3; how it was run: as §2
Chain of Somatostatin receptor type 3 (P32745 whole entry): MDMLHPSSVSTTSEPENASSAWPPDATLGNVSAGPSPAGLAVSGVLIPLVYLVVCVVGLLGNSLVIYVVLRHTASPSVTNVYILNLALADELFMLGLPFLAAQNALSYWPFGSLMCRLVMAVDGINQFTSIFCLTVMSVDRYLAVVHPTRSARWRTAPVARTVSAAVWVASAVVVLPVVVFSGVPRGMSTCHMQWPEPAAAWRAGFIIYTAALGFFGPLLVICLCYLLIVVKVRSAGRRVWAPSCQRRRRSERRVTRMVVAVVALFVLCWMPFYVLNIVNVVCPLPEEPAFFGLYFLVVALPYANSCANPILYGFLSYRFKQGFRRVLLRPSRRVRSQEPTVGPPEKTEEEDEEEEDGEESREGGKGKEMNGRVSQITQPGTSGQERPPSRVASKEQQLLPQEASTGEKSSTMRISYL

[5] = biological target: Somatostatin receptor type 4 (Homo sapiens, UniProt P31391); assay: Inhibition of 125I-[Leu8,D-Trp22,Tyr25]SRIF-28 binding to human somatostatin receptor type 4
Chain of Somatostatin receptor type 4 (P31391 whole entry): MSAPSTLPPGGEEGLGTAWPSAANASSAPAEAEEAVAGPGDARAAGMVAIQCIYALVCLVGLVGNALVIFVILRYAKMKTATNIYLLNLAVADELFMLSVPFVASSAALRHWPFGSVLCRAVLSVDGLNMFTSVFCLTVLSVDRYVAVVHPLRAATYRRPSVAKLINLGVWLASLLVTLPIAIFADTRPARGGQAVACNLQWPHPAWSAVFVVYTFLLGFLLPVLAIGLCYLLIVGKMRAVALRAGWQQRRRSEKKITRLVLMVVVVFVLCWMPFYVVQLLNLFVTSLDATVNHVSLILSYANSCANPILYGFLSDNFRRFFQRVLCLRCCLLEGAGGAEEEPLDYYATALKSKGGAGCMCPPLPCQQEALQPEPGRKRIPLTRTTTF

Chain of Somatostatin receptor type 5 (P35346 whole entry): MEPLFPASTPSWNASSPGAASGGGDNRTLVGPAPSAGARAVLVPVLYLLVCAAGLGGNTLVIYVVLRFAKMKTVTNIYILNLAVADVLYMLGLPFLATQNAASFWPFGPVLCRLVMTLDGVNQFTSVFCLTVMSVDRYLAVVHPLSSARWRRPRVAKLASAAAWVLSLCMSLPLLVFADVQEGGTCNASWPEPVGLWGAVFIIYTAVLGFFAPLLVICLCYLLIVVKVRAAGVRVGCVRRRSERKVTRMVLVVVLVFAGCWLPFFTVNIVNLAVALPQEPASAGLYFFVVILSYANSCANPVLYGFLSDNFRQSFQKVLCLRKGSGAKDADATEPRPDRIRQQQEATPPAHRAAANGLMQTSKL

Row | IC50 [1] [nM] | IC50 [2] [nM] | IC50 [3] [nM] | IC50 [4] [nM] | IC50 [5] [nM] | SMILES
1 | > 1000 | 14 | > 1000 | 254 | > 1000 | CC(C)NCc1ccc(C[C@H]2C(=O)N[C@@H]([C@@H](C)O)C(=O)N[C@@H](Cc3ccc(O)c(I)c3)C(=O)N[C@H]3CCCCNC(=O)CC[C@H](NC(=O)[C@H](Cc4ccccc4)NC(=O)[C@H](CCCCN)NC(=O)[C@@H](N)CSSC[C@@H](C(=O)O)NC(=O)[C@H](CO)NC3=O)C(=O)N[C@H](Cc3c[nH]c4ccccc34)C(=O)N2C)cc1
2 | > 1000 | 94 | > 1000 | > 1000 | > 1000 | CC(C)NCc1ccc(C[C@@H]2NC(=O)[C@@H](Cc3c[nH]c4ccccc34)NC(=O)[C@@H]3CCC(=O)NCCCCC[C@H](NC(=O)[C@H](Cc4ccccc4)NC(=O)[C@H]([C@@H](C)O)NC2=O)C(=O)N[C@@H](CO)C(=O)N[C@H](C(=O)O)CSSC[C@H](NC(=O)[C@@H](N)Cc2ccc(O)cc2)C(=O)N[C@@H](CCCCN)C(=O)N[C@@H](Cc2ccccc2)C(=O)N3)cc1
3 | 9.5 | 112 | 5 | 11 | 1.4 | C[C@@H](O)[C@@H]1NC(=O)[C@H](Cc2ccccc2)NC(=O)[C@H]([C@@H](C)O)NC(=O)[C@H](CCCCN)NC(=O)[C@@H](Cc2c[nH]c3ccccc23)NC(=O)[C@H](Cc2ccccc2)NC(=O)[C@H](Cc2ccccc2)NC(=O)[C@H](CC(N)=O)NC(=O)[C@@H](N)CSSC[C@@H](C(=O)O)NC1=O
4 | > 1000 | > 1000 | > 1000 | > 1000 | > 1000 | CC(C)NCc1ccc(C[C@@H]2NC(=O)[C@@H](Cc3c[nH]c4ccccc34)NC(=O)[C@@H]3CC(=O)NCCC[C@H](NC(=O)[C@H](Cc4ccccc4)NC(=O)[C@H]([C@@H](C)O)NC2=O)C(=O)N[C@@H](CO)C(=O)N[C@H](C(=O)O)CSSC[C@H](NC(=O)[C@@H](N)Cc2ccc(O)cc2)C(=O)N[C@@H](CCCCN)C(=O)N[C@@H](Cc2ccccc2)C(=O)N3)cc1
5 | > 1000 | 64 | > 1000 | > 1000 | > 1000 | CC(C)NCc1ccc(C[C@@H]2NC(=O)[C@@H](Cc3c[nH]c4ccccc34)NC(=O)[C@@H]3CCC(=O)NCCC(=O)NCCC[C@H](NC(=O)[C@H](Cc4ccccc4)NC(=O)[C@H]([C@@H](C)O)NC2=O)C(=O)N[C@@H](CO)C(=O)N[C@H](C(=O)O)CSSC[C@H](NC(=O)[C@@H](N)Cc2ccc(O)cc2)C(=O)N[C@@H](CCCCN)C(=O)N[C@@H](Cc2ccccc2)C(=O)N3)cc1
6 | > 1000 | 74 | > 1000 | > 1000 | > 1000 | CC(C)NCc1ccc(C[C@@H]2NC(=O)[C@@H](Cc3c[nH]c4ccccc34)NC(=O)[C@@H]3CCC(=O)NCCC(=O)NCC[C@H](NC(=O)[C@H](Cc4ccccc4)NC(=O)[C@H]([C@@H](C)O)NC2=O)C(=O)N[C@@H](CO)C(=O)N[C@H](C(=O)O)CSSC[C@H](NC(=O)[C@@H](N)Cc2ccc(O)cc2)C(=O)N[C@@H](CCCCN)C(=O)N[C@@H](Cc2ccccc2)C(=O)N3)cc1
7 | 31 | 59 | 95 | 189 | 1.2 | C[C@@H](O)[C@@H]1NC(=O)[C@H](CCCCN)NC(=O)[C@@H](Cc2c[nH]c3ccccc23)NC(=O)[C@H](Cc2ccccc2)NC(=O)[C@H](Cc2ccccc2)NC(=O)[C@H](CC(N)=O)NC(=O)[C@@H](N)CSSC[C@@H](C(=O)O)NC(=O)[C@H](Cc2ccccc2)NC1=O
8 | > 1000 | > 1000 | > 1000 | > 1000 | > 1000 | CC(C)NCc1ccc(C[C@@H]2NC(=O)[C@@H](Cc3c[nH]c4ccccc34)NC(=O)[C@H](Cc3ccccc3)NC(=O)[C@@H]3CCC(=O)NCCCC[C@H](NC(=O)[C@H]([C@@H](C)O)NC2=O)C(=O)N[C@@H]([C@@H](C)O)C(=O)N[C@@H](CO)C(=O)N[C@H](C(=O)O)CSSC[C@H](NC(=O)[C@@H](N)Cc2ccc(O)cc2)C(=O)N[C@@H](CCCCN)C(=O)N3)cc1
9 | > 1000 | > 1000 | > 1000 | > 1000 | > 1000 | CC(C)NCc1ccc(C[C@@H]2NC(=O)[C@@H](Cc3c[nH]c4ccccc34)NC(=O)[C@H]3CCC(=O)NCC[C@H](NC(=O)[C@H]([C@@H](C)O)NC2=O)C(=O)N[C@@H]([C@@H](C)O)C(=O)N[C@@H](CO)C(=O)N[C@H](C(=O)O)CSSC[C@H](NC(=O)[C@@H](N)Cc2ccc(O)cc2)C(=O)N[C@@H](CCCCN)C(=O)N[C@@H](Cc2ccccc2)C(=O)N3)cc1
10 | > 1000 | 181 | > 1000 | > 1000 | > 1000 | CC(C)NCc1ccc(C[C@@H]2NC(=O)[C@@H](Cc3c[nH]c4ccccc34)NC(=O)[C@@H]3CCC(=O)NCCCC[C@H](NC(=O)[C@H](Cc4ccccc4)NC(=O)[C@H]([C@@H](C)O)NC2=O)C(=O)N[C@@H](CO)C(=O)N[C@H](C(N)=O)CSSC[C@H](NC(=O)[C@@H](N)Cc2ccc(O)cc2)C(=O)N[C@@H](CCCCN)C(=O)N[C@@H](Cc2ccccc2)C(=O)N3)cc1
11 | > 1000 | > 1000 | > 1000 | 905 | 786 | NCCCC[C@@H]1NC(=O)[C@@H](Cc2c[nH]c3ccccc23)NC(=O)[C@H](Cc2ccccc2)NC(=O)[C@H](Cc2ccccc2)NC(=O)[C@@H](N)CSSC[C@@H](C(=O)O)NC(=O)[C@H](Cc2ccccc2)NC1=O
12 | > 1000 | 597 | > 1000 | > 1000 | > 1000 | CC(C)NCc1ccc(C[C@@H]2NC(=O)[C@@H](Cc3c[nH]c4ccccc34)NC(=O)[C@H](Cc3ccccc3)NC(=O)[C@@H]3CCC(=O)NCC[C@H](NC(=O)[C@H]([C@@H](C)O)NC2=O)C(=O)N[C@@H]([C@@H](C)O)C(=O)N[C@@H](CO)C(=O)N[C@H](C(=O)O)CSSC[C@H](NC(=O)[C@@H](N)Cc2ccc(O)cc2)C(=O)N[C@@H](CCCCN)C(=O)N3)cc1
13 | > 1000 | 274 | > 1000 | > 1000 | > 1000 | CC(C)NCc1ccc(C[C@@H]2NC(=O)[C@@H](Cc3c[nH]c4ccccc34)NC(=O)[C@@H]3CCC(=O)NCCCC(=O)NCCCC[C@H](NC(=O)[C@H](Cc4ccccc4)NC(=O)[C@H]([C@@H](C)O)NC2=O)C(=O)N[C@@H](CO)C(=O)N[C@H](C(=O)O)CSSC[C@H](NC(=O)[C@@H](N)Cc2ccc(O)cc2)C(=O)N[C@@H](CCCCN)C(=O)N[C@@H](Cc2ccccc2)C(=O)N3)cc1
14 | > 1000 | 16 | > 1000 | > 1000 | > 1000 | CC(C)NCc1ccc(C[C@@H]2NC(=O)[C@@H](Cc3c[nH]c4ccccc34)NC(=O)[C@@H]3CCC(=O)NCCCCCC[C@H](NC(=O)[C@H](Cc4ccccc4)NC(=O)[C@H]([C@@H](C)O)NC2=O)C(=O)N[C@@H](CO)C(=O)N[C@H](C(=O)O)CSSC[C@H](NC(=O)[C@@H](N)Cc2ccc(O)cc2)C(=O)N[C@@H](CCCCN)C(=O)N[C@@H](Cc2ccccc2)C(=O)N3)cc1
15 | > 1000 | 53 | > 1000 | > 1000 | > 1000 | CC(C)NCc1ccc(C[C@@H]2NC(=O)[C@@H](Cc3c[nH]c4ccccc34)NC(=O)[C@@H]3CCC(=O)NCCCC[C@H](NC(=O)[C@H](Cc4ccccc4)NC(=O)[C@H]([C@@H](C)O)NC2=O)C(=O)N[C@@H](CO)C(=O)N[C@H](C(=O)O)CSSC[C@H](NC(=O)[C@@H](N)Cc2ccc(O)cc2)C(=O)N[C@@H](CCCCN)C(=O)N[C@@H](Cc2ccccc2)C(=O)N3)cc1
16 | 8.6 | 79 | 28 | 222 | 3.3 | C[C@@H](O)[C@@H]1NC(=O)[C@H](Cc2ccccc2)NC(=O)[C@H]([C@@H](C)O)NC(=O)[C@H](CCCCN)NC(=O)[C@@H](Cc2c[nH]c3ccccc23)NC(=O)[C@H](Cc2ccccc2)NC(=O)[C@H](Cc2ccccc2)NC(=O)[C@@H](N)CSSC[C@@H](C(=O)O)NC(=O)[C@H](CO)NC1=O
17 | > 1000 | > 1000 | > 1000 | > 1000 | > 1000 | CC(C)NCc1ccc(C[C@@H]2NC(=O)[C@@H](Cc3c[nH]c4ccccc34)NC(=O)[C@H]3CCC(=O)NCC[C@@H](NC(=O)[C@H]([C@@H](C)O)NC2=O)C(=O)N[C@@H]([C@@H](C)O)C(=O)N[C@@H](CO)C(=O)N[C@H](C(=O)O)CSSC[C@H](NC(=O)[C@@H](N)Cc2ccc(O)cc2)C(=O)N[C@@H](CCCCN)C(=O)N[C@@H](Cc2ccccc2)C(=O)N3)cc1
18 | > 1000 | > 1000 | > 1000 | > 1000 | > 1000 | CC(C)NCc1ccc(C[C@@H]2NC(=O)[C@@H](Cc3c[nH]c4ccccc34)NC(=O)[C@H](Cc3ccccc3)NC(=O)[C@H]3CCC(=O)NCC[C@@H](NC(=O)[C@H]([C@@H](C)O)NC2=O)C(=O)N[C@@H]([C@@H](C)O)C(=O)N[C@@H](CO)C(=O)N[C@H](C(=O)O)CSSC[C@H](NC(=O)[C@@H](N)Cc2ccc(O)cc2)C(=O)N[C@@H](CCCCN)C(=O)N3)cc1
19 |  | 720 | > 1000 | 445 | > 1000 | CC(C)NCc1ccc(C[C@@H]2NC(=O)C(Cc3c[nH]c4ccccc34)NC(=O)[C@H](Cc3ccccc3)NC(=O)[C@@H](Cc3ccccc3)NC(=O)[C@H](NC(=O)[C@@H](N)Cc3ccc(O)cc3)CSSC[C@@H](C(=O)O)NC(=O)[C@@H]([C@@H](C)O)NC(=O)[C@H](Cc3ccccc3)NC(=O)[C@@H]([C@@H](C)O)NC2=O)cc1 (stereo in doubt)
